Results from ChEMBL document CHEMBL3272147, “Nonapeptide ethylamide inhibitors of the luteinizing hormone-releasing hormone (LH-RH) having a D-alanyl residue in position 6 and variations at positions 2 and 3” (1977).
Activity calls are given as the source filed them. No cut-off for these calls is given here.

Legend:
[1] = target: T1, Gonadotropin-releasing hormone receptor (Rattus norvegicus) (UniProt P30969); experiment: (§1) Antagonist activity at LH-RH receptor in Sprague-Dawley rat pituitary gland assessed as change in 0.3 ng/mL LH-RH-induced luteinizing hormone release in medium at 1 ug/ml preincubated for 2 hrs followed by LH-RH addition at 5th and 6th hr 5 mins post drug addition and measured every hour for 4 hrs by RIA relative to vehicle-treated control
T1 sequence (whole entry): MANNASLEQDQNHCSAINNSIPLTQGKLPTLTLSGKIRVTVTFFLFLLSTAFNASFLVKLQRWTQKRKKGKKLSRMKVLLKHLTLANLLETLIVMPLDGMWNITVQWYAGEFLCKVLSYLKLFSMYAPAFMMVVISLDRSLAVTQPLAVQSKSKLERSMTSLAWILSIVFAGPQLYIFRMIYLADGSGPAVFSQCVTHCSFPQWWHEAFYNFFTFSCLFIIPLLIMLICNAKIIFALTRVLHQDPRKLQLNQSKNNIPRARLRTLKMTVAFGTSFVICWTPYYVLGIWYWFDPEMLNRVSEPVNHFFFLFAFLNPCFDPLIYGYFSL
Procedure, shortened: (§2)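 Two pituitaries from 20-day-old female Sprague-Dawley rats per 1 mL lactated Ringer's, incubated 6 h at 37 °C with shaking, medium collected and replaced hourly for LH/FSH RIA. Analogue added at I3, I4, I5 and I6; LH-RH added 5 min after the peptide at I5 and I6. Results given as Δ ng/mL against LH-LER-1240-2 and NIH-FSH-S1-based standards, with SEM and p.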

[2] = target: T1, Gonadotropin-releasing hormone receptor (Rattus norvegicus); experiment: as §1, with “10” for “1”; procedure, shortened: as §2
[3] = target: T1, Gonadotropin-releasing hormone receptor (Rattus norvegicus); experiment: as §1, with “follicle-stimulating” for “luteinizing”, “10” for “1”; procedure, shortened: as §2
[4] = target: T1, Gonadotropin-releasing hormone receptor (Rattus norvegicus); experiment: Agonist activity at LH-RH receptor in Sprague-Dawley rat pituitary gland assessed as change in luteinizing hormone release in medium at 100 ug/ml incubated for 4 hrs measured every hour for 4 hrs by RIA relative to vehicle-treated control
Procedure, shortened: (§3)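 Pituitaries from 20-day-old female Sprague-Dawley rats, two per 1 mL lactated Ringer's, incubated 6 h total at 37 °C with shaking. Medium removed hourly for LH and FSH RIA and replaced with fresh medium. Analogue alone added at I3–I6. Values expressed as ng of standards LH-LER-1240-2 (0.60 NIH-LH-S1 unit/mg) and FSH 2.1 × NIH-FSH-S1 units/mg; change versus control with SEM and p.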

[5] = target: T1, Gonadotropin-releasing hormone receptor (Rattus norvegicus); experiment: as §1, with “follicle-stimulating” for “luteinizing”; procedure, shortened: as §2
[6] = target: T1, Gonadotropin-releasing hormone receptor (Rattus norvegicus); experiment: Agonist activity at LH-RH receptor in Sprague-Dawley rat pituitary gland assessed as change in follicle-stimulating hormone release in medium at 100 ug/ml incubated for 4 hrs measured every hour for 4 hrs by RIA relative to vehicle-treated control; procedure, shortened: as §3
[7] = target: T1, Gonadotropin-releasing hormone receptor (Rattus norvegicus); experiment: as §1, with “follicle-stimulating” for “luteinizing”, “0.1” for “1”; procedure, shortened: as §2
[8] = target: T1, Gonadotropin-releasing hormone receptor (Rattus norvegicus); experiment: as §1, with “0.1” for “1”; procedure, shortened: as §2
[9] = target: T1, Gonadotropin-releasing hormone receptor (Rattus norvegicus); experiment: as §1, with “follicle-stimulating” for “luteinizing”, “100” for “1”; procedure, shortened: as §2
[10] = target: T1, Gonadotropin-releasing hormone receptor (Rattus norvegicus); experiment: as §1, with “100” for “1”; procedure, shortened: as §2
[11] = target: T1, Gonadotropin-releasing hormone receptor (Rattus norvegicus); experiment: as §1, with “0.6” for “0.3”, “10” for “1”; procedure, shortened: as §2
[12] = target: T1, Gonadotropin-releasing hormone receptor (Rattus norvegicus); experiment: as §1, with “0.6” for “0.3”, “0.1” for “1”; procedure, shortened: as §2
[13] = target: T1, Gonadotropin-releasing hormone receptor (Rattus norvegicus); experiment: as §1, with “0.6” for “0.3”, “follicle-stimulating” for “luteinizing”, “10” for “1”; procedure, shortened: as §2
[14] = target: T1, Gonadotropin-releasing hormone receptor (Rattus norvegicus); experiment: as §1, with “0.6” for “0.3”, “follicle-stimulating” for “luteinizing”, “0.1” for “1”; procedure, shortened: as §2
[15] = target: T1, Gonadotropin-releasing hormone receptor (Rattus norvegicus); experiment: as §1, with “0.6” for “0.3”; procedure, shortened: as §2
[16] = target: T1, Gonadotropin-releasing hormone receptor (Rattus norvegicus); experiment: as §1, with “0.6” for “0.3”, “follicle-stimulating” for “luteinizing”; procedure, shortened: as §2
[17] = system: Rattus norvegicus; experiment: Inhibition of ovulation in 4 day cycling rat at 1.5 mg, sc administered through corn oil between 12 to 12:30 pm on proestrous stage; type: functional, organism-based
Procedure, shortened: (§4)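 Antiovulation test in 4-day cycling rats. A single sc injection of analogue in corn oil was given between 12 and 12:30 p.m. on proestrus. Controls received 0.3 mL of vehicle. Ova shed were counted on estrus.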

[18] = system: Rattus norvegicus; experiment: Inhibition of ovulation in 4 day cycling rat at 750 ug, sc administered through corn oil between 12 to 12:30 pm on proestrous stage; type: functional; procedure, shortened: as §4
[19] = target: T1, Gonadotropin-releasing hormone receptor (Rattus norvegicus); experiment: Agonist activity at LH-RH receptor in Sprague-Dawley rat pituitary gland assessed as change in luteinizing hormone release in medium at 10 ug/ml incubated for 4 hrs measured every hour for 4 hrs by RIA relative to vehicle-treated control; procedure, shortened: as §3
[20] = target: T1, Gonadotropin-releasing hormone receptor (Rattus norvegicus); experiment: Agonist activity at LH-RH receptor in Sprague-Dawley rat pituitary gland assessed as change in follicle-stimulating hormone release in medium at 10 ug/ml incubated for 4 hrs measured every hour for 4 hrs by RIA relative to vehicle-treated control; procedure, shortened: as §3

| Compound | Activity [1] [ng/mL] | Activity [2] [ng/mL] | Activity [3] [ng/mL] | Activity [4] [ng/mL] | Activity [5] [ng/mL] | Activity [6] [ng/mL] | Activity [7] [ng/mL] | Activity [8] [ng/mL] | Activity [9] [ng/mL] | Activity [10] [ng/mL] | Activity [11] [ng/mL] | Activity [12] [ng/mL] | Activity [13] [ng/mL] | Activity [14] [ng/mL] | Activity [15] [ng/mL] | Activity [16] [ng/mL] | inhibition [17] | inhibition [18] | Activity [19] [ng/mL] | Activity [20] [ng/mL] |
| --- | --- | --- | --- | --- | --- | --- | --- | --- | --- | --- | --- | --- | --- | --- | --- | --- | --- | --- | --- | --- |
| CCNC(=O)[C@@H]1CCCN1C(=O)[C@H](CCCNC(=N)N)NC(=O)[C@H](CC(C)C)NC(=O)[C@@H](C)NC(=O)[C@H](Cc1ccc(O)cc1)NC(=O)[C@H](CO)NC(=O)[C@H](CC(C)C)NC(=O)[C@@H](NC(=O)[C@@H]1CCC(=O)N1)[C@@H](C)CC | 186 | -53 | 1760 | 61 | 3330 | -227 |  |  |  |  |  |  |  |  |  |  |  |  |  |  |
| CCC[C@H](NC(=O)[C@H](CC(C)C)NC(=O)[C@@H]1CCC(=O)N1)C(=O)N[C@@H](CO)C(=O)N[C@@H](Cc1ccc(O)cc1)C(=O)N[C@H](C)C(=O)N[C@@H](CC(C)C)C(=O)N[C@@H](CCCNC(=N)N)C(=O)N1CCC[C@H]1C(=O)NCC | 93 | 45 | 2000 |  | 3900 |  | 5120 | 213 |  |  |  |  |  |  |  |  |  |  |  |  |
| CCNC(=O)[C@@H]1CCCN1C(=O)[C@H](CCCNC(=N)N)NC(=O)[C@H](CC(C)C)NC(=O)[C@@H](C)NC(=O)[C@H](Cc1ccc(O)cc1)NC(=O)[C@H](CO)NC(=O)[C@H](CC)NC(=O)[C@H](CC(C)C)NC(=O)[C@@H]1CCC(=O)N1 |  | 150 | 3480 | 1 |  | 866 |  |  | 1780 | 45 |  |  |  |  |  |  |  |  |  |  |
| CCCC[C@H](NC(=O)[C@H](CC(C)C)NC(=O)[C@@H]1CCC(=O)N1)C(=O)N[C@@H](CO)C(=O)N[C@@H](Cc1ccc(O)cc1)C(=O)N[C@H](C)C(=O)N[C@@H](CC(C)C)C(=O)N[C@@H](CCCNC(=N)N)C(=O)N1CCC[C@H]1C(=O)NCC | 70 | 28 | 1630 | 13 | 2240 | -282 |  |  | -516 | 12 |  |  |  |  |  |  |  |  |  |  |
| CCNC(=O)[C@@H]1CCCN1C(=O)[C@H](CCCNC(=N)N)NC(=O)[C@H](CC(C)C)NC(=O)[C@@H](C)NC(=O)[C@H](Cc1ccc(O)cc1)NC(=O)[C@H](CO)NC(=O)CNC(=O)[C@H](CC(C)C)NC(=O)[C@@H]1CCC(=O)N1 |  |  |  | -6 |  | -782 |  |  | 3310 | 169 |  |  |  |  |  |  |  |  |  |  |
| CCC[C@H](NC(=O)[C@H](Cc1ccccc1)NC(=O)[C@@H]1CCC(=O)N1)C(=O)N[C@@H](CO)C(=O)N[C@@H](Cc1ccc(O)cc1)C(=O)N[C@H](C)C(=O)N[C@@H](CC(C)C)C(=O)N[C@@H](CCCNC(=N)N)C(=O)N1CCC[C@H]1C(=O)NCC |  |  |  | -66 |  | -204 |  |  |  |  | -7 | 221 | -883 | 3980 | 32 | 2700 |  |  |  |  |
| CCNC(=O)[C@@H]1CCCN1C(=O)[C@H](CCCNC(=N)N)NC(=O)[C@H](CC(C)C)NC(=O)[C@@H](C)NC(=O)[C@H](Cc1ccc(O)cc1)NC(=O)[C@H](CO)NC(=O)[C@H](CC(C)C)NC(=O)[C@H](CC(C)C)NC(=O)[C@@H]1CCC(=O)N1 | 60 | 45 | 1460 | 73 | 3980 | 712 | 5110 | 166 |  |  |  |  |  |  |  |  |  |  |  |  |
| CCNC(=O)[C@@H]1CCCN1C(=O)[C@H](CCCNC(=N)N)NC(=O)[C@H](CC(C)C)NC(=O)[C@@H](C)NC(=O)[C@H](Cc1ccc(O)cc1)NC(=O)[C@H](CO)NC(=O)[C@H](CC(C)C)NC(=O)[C@H](Cc1c[nH]c2ccccc12)NC(=O)[C@@H]1CCC(=O)N1 |  |  |  | 18 |  | 564 |  |  |  |  | 36 | 193 | -1 | 7370 | 73 | 3090 | Active | Active |  |  |
| CCNC(=O)[C@@H]1CCCN1C(=O)[C@H](CCCNC(=N)N)NC(=O)[C@H](CC(C)C)NC(=O)[C@@H](C)NC(=O)[C@H](Cc1ccc(O)cc1)NC(=O)[C@H](CO)NC(=O)[C@H](CC(C)C)NC(=O)[C@@H](NC(=O)[C@@H]1CCC(=O)N1)C(C)C | 272 | 63 | 1640 |  | 4320 |  |  |  |  |  |  |  |  |  |  |  |  |  | 8 | 490 |
| CCNC(=O)[C@@H]1CCCN1C(=O)[C@H](CCCNC(=N)N)NC(=O)[C@H](CC(C)C)NC(=O)[C@@H](C)NC(=O)[C@H](Cc1ccc(O)cc1)NC(=O)[C@H](CO)NC(=O)[C@H](CC(C)C)NC(=O)[C@H](Cc1ccccc1)NC(=O)[C@@H]1CCC(=O)N1 | 77 | 47 | 549 | 59 | 1560 | 1380 | 3120 | 130 |  |  |  |  |  |  |  |  |  |  |  |  |
